Key:
[1] = Antibiotic activity against Micrococcus luteus (ATCC 9341 strain); format: functional
How it was run: (§1)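 Peptides at 0.3 mM incubated with purified IPNS in Tris-HCl pH 8.0 containing KCl, MgSO4, FeSO4, ascorbate and DTT, at 25 °C for 2–20 min in quadruplicate, then stopped with ethanol. Samples with and without penicillinase went into wells on M. luteus ATCC 9341 lawns, incubated overnight at 37 °C, and inhibition zones were read. Peptides giving no product were retested for 1 h at 3 mM.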

Micrococcus luteus = assay: In vitro antibiotic activity against Micrococcus luteus(ATCC 9341 stain).; format: functional, organism-based; how it was run: as §1
[2] = molecular target: T1, Isopenicillin N synthase (Penicillium chrysogenum) (UniProt P08703); assay: Anti-micrococcus luteus activity was tested for inhibition of isopenicillin N synthetase.; conditions: Penicillium chrysogenum (Penicillium notatum)
T1 sequence (whole entry): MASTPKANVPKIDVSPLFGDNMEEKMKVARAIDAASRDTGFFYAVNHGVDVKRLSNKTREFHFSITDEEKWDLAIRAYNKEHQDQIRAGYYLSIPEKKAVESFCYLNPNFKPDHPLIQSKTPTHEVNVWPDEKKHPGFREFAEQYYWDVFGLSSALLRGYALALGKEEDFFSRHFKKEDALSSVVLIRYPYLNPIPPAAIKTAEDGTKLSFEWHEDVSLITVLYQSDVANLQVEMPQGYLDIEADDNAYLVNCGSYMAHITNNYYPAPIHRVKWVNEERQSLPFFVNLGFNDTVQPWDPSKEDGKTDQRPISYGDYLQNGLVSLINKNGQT
How it was run: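 Peptide added at a known amount to a standard IPNS reaction mixture with ACV as substrate before starting the reaction with enzyme. Applied to peptides not converted to an anti-M. luteus product. Percent inhibition derived from the ratio of reaction rates with and without the peptide.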

Row | Activity [2] | SMILES | Antibiotic activity [1] | Antibiotic activity (Micrococcus luteus)
1 | – | CC(C)[C@H](NC(=O)CCC[C@H](N)C(=O)O)C(=O)N[C@@H](C(=O)O)C(C)C | No activity | –
2 | – | N[C@@H](CCCC(=O)NC(CSSCC(NC(=O)CCC[C@H](N)C(=O)O)C(=O)N[C@@H](Cc1cccs1)C(=O)O)C(=O)N[C@@H](Cc1cccs1)C(=O)O)C(=O)O (stereo partly drawn) | No activity | –
3 | – | CS(=O)(=O)C[C@@H](NC(=O)C(CSSCC(NC(=O)CCC[C@H](N)C(=O)O)C(=O)N[C@H](CS(C)(=O)=O)C(=O)O)NC(=O)CCC[C@H](N)C(=O)O)C(=O)O (stereo partly drawn) | No activity | –
4 | – | CC(C)[C@@H](NC(=O)[C@H](CSSC[C@H](NC(=O)Cc1cccc(C(=O)O)c1)C(=O)N[C@@H](C(=O)O)C(C)C)NC(=O)Cc1cccc(C(=O)O)c1)C(=O)O | – | Yes
5 | No activity | N[C@@H](CCCC(=O)N[C@@H](CSSC[C@H](NC(=O)CCC[C@H](N)C(=O)O)C(=O)N[C@H](COCc1ccccc1)C(=O)O)C(=O)N[C@H](COCc1ccccc1)C(=O)O)C(=O)O | No activity | –
6 | – | CC(C)[C@@H](NC(=O)[C@H](CSSC[C@H](NC(=O)Cc1ccccc1)C(=O)N[C@@H](C(=O)O)C(C)C)NC(=O)Cc1ccccc1)C(=O)O | – | Yes
7 | No activity | C=C(NC(=O)CCC[C@H](N)C(=O)O)C(=O)N[C@H](COCc1ccccc1)C(=O)O | No activity | –
8 | – | COC(=O)CCCCC(=O)N[C@@H](CSSC[C@H](NC(=O)CCCCC(=O)OC)C(=O)N[C@@H](C(=O)O)C(C)C)C(=O)N[C@@H](C(=O)O)C(C)C | – | Yes
9 | – | C[S+]([O-])C[C@@H](NC(=O)C(CSSCC(NC(=O)CCC[C@H](N)C(=O)O)C(=O)N[C@H](C[S+](C)[O-])C(=O)O)NC(=O)CCC[C@H](N)C(=O)O)C(=O)O (stereo partly drawn) | No activity | –
10 | – | CC(C)[C@@H](NC(=O)[C@H](CCS)NC(=O)CCC[C@H](N)C(=O)O)C(=O)O | No activity | –
11 | No activity | CC(Cl)[C@@H](NC(=O)C(CSSCC(NC(=O)CCC[C@H](N)C(=O)O)C(=O)N[C@@H](C(=O)O)C(C)Cl)NC(=O)CCC[C@H](N)C(=O)O)C(=O)O (stereo partly drawn) | No activity | –
12 | No activity | CC(C)[C@@H](NC(=O)[C@@H]1CSC(C)(C)N1C(=O)CCC[C@H](N)C(=O)O)C(=O)O | No activity | –
13 | – | N[C@@H](CCCC(=O)NC(CSSCC(NC(=O)CCC[C@H](N)C(=O)O)C(=O)N[C@H](Cc1ccccc1)C(=O)O)C(=O)N[C@H](Cc1ccccc1)C(=O)O)C(=O)O (stereo partly drawn) | No activity | –
14 | – | N[C@@H](CCCC(=O)NC(CSSCC(NC(=O)CCC[C@H](N)C(=O)O)C(=O)N[C@H](Cc1cccs1)C(=O)O)C(=O)N[C@H](Cc1cccs1)C(=O)O)C(=O)O (stereo partly drawn) | No activity | –
15 | No activity | COCC(COC)[C@H](NC(=O)C(CSSCC(NC(=O)CCC[C@H](N)C(=O)O)C(=O)N[C@H](C(=O)O)C(COC)COC)NC(=O)CCC[C@H](N)C(=O)O)C(=O)O (stereo partly drawn) | No activity | –
16 | – | CC(C)[C@@H](NC(=O)[C@H](CSSC[C@H](NC(=O)CCCCC(=O)O)C(=O)N[C@@H](C(=O)O)C(C)C)NC(=O)CCCCC(=O)O)C(=O)O | – | Yes
17 | – | CC(C)C(NC(=O)C(CS)NC(=O)CCC[C@H](N)C(=O)O)S(=O)(=O)O (stereo partly drawn) | No activity | –
18 | No activity | N[C@@H](CCCC(=O)NC(CSSCC(NC(=O)CCC[C@H](N)C(=O)O)C(=O)NC1(C(=O)O)CCCC1)C(=O)NC1(C(=O)O)CCCC1)C(=O)O (stereo partly drawn) | No activity | –
19 | – | N[C@@H](CCCC(=O)NC(CSSCC(NC(=O)CCC[C@H](N)C(=O)O)C(=O)NC(Cc1cccs1)C(=O)O)C(=O)NC(Cc1cccs1)C(=O)O)C(=O)O (stereo partly drawn) | No activity | –

Row | Activity [2] | SMILES | Antibiotic activity [1] | Antibiotic activity (Micrococcus luteus)
20 | – | N[C@@H](CCCC(=O)NC(CSSCC(NC(=O)CCC[C@H](N)C(=O)O)C(=O)N[C@H](CC1CNc2ccccc21)C(=O)O)C(=O)N[C@H](CC1CNc2ccccc21)C(=O)O)C(=O)O (stereo partly drawn) | No activity | –
21 | No activity | CC(C)[C@@H](NC(=O)[C@H](CS)NC(=O)CC[C@H](N)C(=O)O)C(=O)O | No activity | –
22 | – | N[C@@H](CCCC(=O)NC(CSSCC(NC(=O)CCC[C@H](N)C(=O)O)C(=O)N[C@H](CC(=O)O)C(=O)O)C(=O)N[C@H](CC(=O)O)C(=O)O)C(=O)O (stereo partly drawn) | No activity | –
23 | No activity | CC(C)[C@@H](NC(=O)[C@H](CS)NC(=O)[C@@H](N)CCC(=O)O)C(=O)O | No activity | –
24 | No activity | CC(C)[C@@H](NC(=O)[C@H](CSSC[C@H](NC(=O)[C@@H]1CCCN1C(=O)CN)C(=O)N[C@@H](C(=O)O)C(C)C)NC(=O)[C@@H]1CCCN1C(=O)CN)C(=O)O | No activity | –
25 | No activity | CC(C)[C@@H](NC(=O)[C@H](CSSC[C@H](NC(=O)c1cccc(CC(=O)O)c1)C(=O)N[C@@H](C(=O)O)C(C)C)NC(=O)c1cccc(CC(=O)O)c1)C(=O)O | No activity | –
26 | – | CC(C)[C@@H](NC(=O)[C@H](CS)NC(=O)Cc1ccccc1CN)C(=O)O | – | Yes
27 | No activity | N[C@@H](CCCC(=O)NC(CSSCC(NC(=O)CCC[C@H](N)C(=O)O)C(=O)N[C@H](COCc1ccccc1)C(=O)O)C(=O)N[C@H](COCc1ccccc1)C(=O)O)C(=O)O (stereo partly drawn) | No activity | –
28 | No activity | CC(C)[C@@H](NC(=O)[C@H](CSSC[C@H](NC(=O)CCc1cccc(O)c1)C(=O)N[C@@H](C(=O)O)C(C)C)NC(=O)CCc1cccc(O)c1)C(=O)O | – | Yes
29 | – | CC(C)[C@@H](NC(=O)[C@H](CSSC[C@H](NC(=O)COc1ccccc1)C(=O)N[C@@H](C(=O)O)C(C)C)NC(=O)COc1ccccc1)C(=O)O | – | Yes
30 | – | CC(C)[C@@H](NC(=O)[C@H](Cc1c[nH]cn1)NC(=O)CCC[C@H](N)C(=O)O)C(=O)O | No activity | –
31 | No activity | C=CC[C@H](NC(=O)CCC[C@H](N)C(=O)O)C(=O)N[C@@H](C(=O)O)C(C)C | No activity | –
32 | No activity | COCC(COC)[C@@H](NC(=O)C(CSSCC(NC(=O)CCC[C@H](N)C(=O)O)C(=O)N[C@@H](C(=O)O)C(COC)COC)NC(=O)CCC[C@H](N)C(=O)O)C(=O)O (stereo partly drawn) | No activity | –
33 | – | NC(=O)C[C@@H](NC(=O)C(CSSCC(NC(=O)CCC[C@H](N)C(=O)O)C(=O)N[C@H](CC(N)=O)C(=O)O)NC(=O)CCC[C@H](N)C(=O)O)C(=O)O (stereo partly drawn) | No activity | –
34 | No activity | N[C@@H](CCCC(=O)NC(CSSCC(NC(=O)CCC[C@H](N)C(=O)O)C(=O)N[C@@H](C(=O)O)C1CCCCC1)C(=O)N[C@@H](C(=O)O)C1CCCCC1)C(=O)O (stereo partly drawn) | No activity | –
35 | – | N[C@@H](CCCC(=O)NC(CSSCC(NC(=O)CCC[C@H](N)C(=O)O)C(=O)N[C@H](CO)C(=O)O)C(=O)N[C@H](CO)C(=O)O)C(=O)O (stereo partly drawn) | – | Yes
36 | – | CC(C)=C(NC(=O)C(CS)NC(=O)CCC[C@H](N)C(=O)O)C(=O)O (stereo partly drawn) | No activity | –
37 | No activity | CC(NC(=O)CCC[C@H](N)C(=O)O)C(=O)N[C@@H](C(=O)O)C(C)(C)S (stereo partly drawn) | – | –
38 | – | CSC[C@@H](NC(=O)C(CSSCC(NC(=O)CCC[C@H](N)C(=O)O)C(=O)N[C@H](CSC)C(=O)O)NC(=O)CCC[C@H](N)C(=O)O)C(=O)O (stereo partly drawn) | No activity | –
